The source made the active and inactive calls. No cut-off for these calls is given here.

In one test the test system is +SA cell. The experiment in a line: Antiproliferative activity against mouse +SA cells assessed as decrease in cell growth up to 100 uM after 4 days by MTT assay. It is filed as functional, cell-based. In short, it runs like this:
(§1)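 Highly malignant +SA mouse mammary epithelial cells were grown in serum-free medium with 10 ng/mL EGF and 10 µg/mL insulin as mitogens. Cells were seeded at 5 × 10^4 cells/well, 6 wells per group, and fed medium containing compound over 0.01-1000 µM for 4 days. Viable cell number was read by MTT colorimetric assay and reported as mean cell count/well + SEM.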
Background: Tetrazolium dyes change colour on reduction, which living cells bring about.
`CC1=C2CC/C(C)=C/CC/C(C)=C/CC/C(C)=C/[C@@H]2OC1=O`: the outcome was Active. For `CC1=C2CC/C(C)=C/CC[C@@H](C)C(=O)CC/C(C)=C/[C@@H]2OC1=O`, the outcome was inactive.

Regarding `CC1=C2CC[C@H](C)[C@H]3CC[C@](C)(O)[C@H](CC/C(C)=C/[C@@H]2OC1=O)O3` (mixture of isomers), the result was inactive. Regarding `CC1=C2CC[C@@](C)(O)CCC[C@](C)(O)[C@@H]3CC[C@@](C)(C[C@@H]2OC1=O)O3` (relative stereo), the outcome was inactive. The same measure, in the same setting: the value for `CC1=C2CC[C@H](C)[C@@H]3CC[C@](C)(O)[C@H](CC/C(C)=C/[C@@H]2OC1=O)O3` (relative stereo) was “inactive”. Regarding `CC1=C2CC[C@H](C)[C@@H]3CC[C@](C)(O)[C@H](CC[C@@](C)(O)C[C@@H]2OC1=O)O3` (relative stereo), the result was inactive. For the compound `CC1=C2CC[C@]3(C)O[C@@H](CC/C(C)=C/[C@@H]2OC1=O)[C@@](C)(O)CC[C@@H]3Br` (relative stereo), the result was Active. As to `CC1=C2CC[C@]3(C)O[C@@H](CC/C(C)=C/[C@@H]2OC1=O)[C@@](C)(O)CC[C@H]3Br` (relative stereo), the result was inactive.

Another test concerns +SA cell. The experiment in a line: Antiproliferative activity against mouse +SA cells assessed as decrease in cell growth at 0 to 10 uM after 4 days by MTT assay. Type of test: functional, cell-based. A digest of the protocol: as §1
`CC1=C2CC/C(C)=C/CC[C@]3(C)O[C@H]3CC/C(C)=C/[C@@H]2OC1=O`: the result was inactive.

A further test deals with +SA cell. The test is described as follows: Antiproliferative activity against mouse +SA cells assessed as decrease in cell growth at 100 to 1000 uM after 4 days by MTT assay. It is filed as functional, cell-based. In short, it runs like this: as §1
As for `CC1=C2CC/C(C)=C/CC[C@]3(C)O[C@H]3CC/C(C)=C/[C@@H]2OC1=O`, the result was Active.

The record behind these values is ChEMBL document CHEMBL1148971, “Bioactive rearranged and halogenated semisynthetic derivatives of the marine natural product sarcophine” (J Nat Prod, 2004).
